# In article PMC5497803 (Cancer Science, 2017):
# What was measured:
# MV4;11 cells [1] = test: Cell proliferation MTT assay; format: cell-based; details: Homo sapiens, MV4-11, 72 h, read-out: IC50 value, MV4;11
# Outline: (§1)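 Cells kept in RPMI-1640 with 10% FBS at 37°C, 5% CO2. In 96-well plates, cells exposed in triplicate to a range of test compound concentrations for 72 h at 37°C. Viability read by MTT conversion to coloured product. IC50 by curve fitting; mean ± SEM of three independent experiments.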
# MV4;11 cells [2] = test: Cell cycle analysis by flow cytometry; format: cell-based, human; details: MV4;11, 24 h, 1 μM; control 63.3%
# MV4;11 xenografts = test: MV4; format: in vivo, nude mice
# p110δ [3] = target: T1, p110δ (Homo sapiens, UniProt O00329); test: PI3K isoform-specific cell-based assay, anti‐IgM–stimulated Raji cells; details: anti‐IgM 1 μg/mL 10 min, then 3 h drug
# MV4;11 cells [4] = test: Apoptosis, Annexin V staining and cleaved caspases/PARP; format: cell-based, human; details: MV4;11 (and RS4;11), 48 h
# Outline: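 MV4;11 and RS4;11 cells exposed to test compound at several concentrations for 48 h. Whole-cell lysates were resolved by SDS-PAGE, blotted onto PVDF and probed for PARP and caspase-3, -8 and -9 cleavage, with ECL detection.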
# [5] = system: phosphorylation of AKT and ERK in AML cells; test: Constitutive PI3K/AKT and ERK signaling in AML cells; format: cell-based, human; details: Kasumi‐1 and EOL‐1 cells, 1 μM, 3 h
# Outline: (§2)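 Cells in RPMI-1640/10% FBS treated with 1 μM test compound for 3 h, with no added stimulus. Whole-cell lysates separated by SDS-PAGE and transferred to PVDF. Probed for phospho-AKT (S473, T308), phospho-ERK1/2, phospho-S6 and phospho-P70S6K; ECL detection.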
# p110δ [6] = target: T1, p110δ; test: PI3K ELISA kinase assay, recombinant class I PI3K; format: biochemical
# [7] = system: panel of other protein kinases; test: SelectScreen kinase profiling, whole panel; format: biochemical; details: 1000 nM
# [8] = system: p110δ‐negative MM.1R cell line; test: Cell proliferation MTT assay; format: cell-based; details: 72 h
# Outline: as §1
# [9] = system: peripheral blood mononuclear cells; test: Cytotoxicity against peripheral blood mononuclear cells; format: cell-based; details: 10 μM; data not shown
# RS4;11 xenografts = test: RS4; format: in vivo, nude mice
# Outline: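 Female Balb/cA nude mice, 5–6 weeks old, inoculated subcutaneously with 5–9 × 10^6 MV4;11 or RS4;11 cells and randomised at 100–300 mm3. Dosed orally with 30 or 60 mg/kg daily for 21 days, or vehicle (vehicle n = 12, treated n = 6). Tumour volume taken as (length × width²)/2; body weight and toxicity signs recorded. Tumours collected 3 h after last dose for western blot.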
# p110α [10] = target: T2, p110α (Homo sapiens, UniProt P42336); test: PI3K isoform-specific cell-based assay, SK‐BR‐3 cells; details: 3 h
# Outline: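 SK-BR-3 cells exposed to test compound for 3 h. Cell lysates western blotted with phospho-specific antibodies for AKT phosphorylation.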
# p110β [11] = target: T3, p110β (Homo sapiens, UniProt P42338); test: PI3K isoform-specific cell-based assay, LPA-stimulated PC‐3 cells; details: LPA 10 μM, 3 h drug; compared with Raji cells
# Outline: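 PC-3 cells stimulated with LPA (10 μM) for 10 min, then exposed to test compound for a further 3 h. Cell lysates western blotted for AKT phosphorylation.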
# p110γ = p110γ (Mus musculus, UniProt Q9JHG7); test: PI3K isoform-specific cell-based assay, C5a-stimulated RAW264.7 cells; details: C5a 50 ng/mL, 3 h drug; compared with Raji cells
# [12] = Pharmacokinetic study in MV4; format: in vivo; details: single oral dose 60 mg/kg, MV4;11 tumor‐bearing mice
# Outline: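 MV4;11 tumour-bearing nude mice given a single oral 60 mg/kg dose or vehicle. Plasma and tumours collected at times from 0.5 to 24 h. Drug levels in plasma and tissue measured by HPLC/tandem MS; tumour extracts western blotted for phospho-AKT and phospho-ERK.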
# [13] = system: phosphorylation of AKT or ERK in MM.1R cells; test: Constitutive PI3K/AKT and ERK signaling in MM.1R cells; format: cell-based; details: low expression of p110δ; 1 μM, 3 h
# Outline: as §2
# [14] = previous study ref 38; cited from earlier work
# p110α [15] = target: T2, p110α; test: biochemical
# p110β [16] = target: T3, p110β; test: biochemical
# T1 sequence (O00329 whole entry, species assumed, canonical isoform): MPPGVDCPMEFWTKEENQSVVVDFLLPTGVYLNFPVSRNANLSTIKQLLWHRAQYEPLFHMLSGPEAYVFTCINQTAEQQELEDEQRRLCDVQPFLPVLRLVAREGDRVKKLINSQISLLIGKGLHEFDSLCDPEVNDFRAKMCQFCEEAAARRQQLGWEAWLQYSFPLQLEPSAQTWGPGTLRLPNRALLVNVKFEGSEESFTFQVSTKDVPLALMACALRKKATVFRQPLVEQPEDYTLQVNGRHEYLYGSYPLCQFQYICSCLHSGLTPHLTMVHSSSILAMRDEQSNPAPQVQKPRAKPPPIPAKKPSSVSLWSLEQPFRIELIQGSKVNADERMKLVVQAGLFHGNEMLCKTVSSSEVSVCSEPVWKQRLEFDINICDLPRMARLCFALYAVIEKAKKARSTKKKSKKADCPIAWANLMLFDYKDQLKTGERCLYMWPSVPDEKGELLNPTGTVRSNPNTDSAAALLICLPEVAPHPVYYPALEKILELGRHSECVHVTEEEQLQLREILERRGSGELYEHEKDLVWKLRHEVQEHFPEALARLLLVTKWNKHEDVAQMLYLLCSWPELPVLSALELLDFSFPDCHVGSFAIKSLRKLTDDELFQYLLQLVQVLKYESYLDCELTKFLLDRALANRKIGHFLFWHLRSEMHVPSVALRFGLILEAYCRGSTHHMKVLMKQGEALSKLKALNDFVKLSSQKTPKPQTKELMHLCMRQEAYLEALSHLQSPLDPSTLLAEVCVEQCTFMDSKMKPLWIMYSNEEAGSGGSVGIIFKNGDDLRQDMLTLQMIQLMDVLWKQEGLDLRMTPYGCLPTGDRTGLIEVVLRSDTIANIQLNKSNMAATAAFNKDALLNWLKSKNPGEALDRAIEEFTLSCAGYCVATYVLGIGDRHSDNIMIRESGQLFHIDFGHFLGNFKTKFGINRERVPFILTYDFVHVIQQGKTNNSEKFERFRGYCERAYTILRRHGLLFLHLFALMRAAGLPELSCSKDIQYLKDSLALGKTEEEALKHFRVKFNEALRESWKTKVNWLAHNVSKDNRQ
# T1 sequence (P27986 whole entry partner, species assumed, canonical isoform): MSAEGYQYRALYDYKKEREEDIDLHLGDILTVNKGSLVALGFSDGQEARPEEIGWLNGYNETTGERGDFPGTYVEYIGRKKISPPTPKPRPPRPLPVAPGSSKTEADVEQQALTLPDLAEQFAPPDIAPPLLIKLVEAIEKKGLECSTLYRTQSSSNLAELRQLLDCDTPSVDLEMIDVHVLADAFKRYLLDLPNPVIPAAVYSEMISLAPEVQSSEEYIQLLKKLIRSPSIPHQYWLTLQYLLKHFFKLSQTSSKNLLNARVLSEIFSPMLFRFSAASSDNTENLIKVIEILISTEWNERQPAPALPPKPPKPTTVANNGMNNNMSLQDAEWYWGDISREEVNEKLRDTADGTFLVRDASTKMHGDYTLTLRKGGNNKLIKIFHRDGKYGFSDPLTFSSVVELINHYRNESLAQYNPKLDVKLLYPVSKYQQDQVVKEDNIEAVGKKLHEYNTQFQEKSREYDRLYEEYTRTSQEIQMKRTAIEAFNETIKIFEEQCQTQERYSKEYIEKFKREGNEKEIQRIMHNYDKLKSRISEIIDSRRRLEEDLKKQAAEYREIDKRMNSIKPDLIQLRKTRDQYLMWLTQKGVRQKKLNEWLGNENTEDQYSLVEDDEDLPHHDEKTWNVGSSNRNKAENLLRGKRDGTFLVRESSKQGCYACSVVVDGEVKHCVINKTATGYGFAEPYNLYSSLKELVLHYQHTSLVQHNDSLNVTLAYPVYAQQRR
# T3 sequence (P42338 whole entry, species assumed, canonical isoform): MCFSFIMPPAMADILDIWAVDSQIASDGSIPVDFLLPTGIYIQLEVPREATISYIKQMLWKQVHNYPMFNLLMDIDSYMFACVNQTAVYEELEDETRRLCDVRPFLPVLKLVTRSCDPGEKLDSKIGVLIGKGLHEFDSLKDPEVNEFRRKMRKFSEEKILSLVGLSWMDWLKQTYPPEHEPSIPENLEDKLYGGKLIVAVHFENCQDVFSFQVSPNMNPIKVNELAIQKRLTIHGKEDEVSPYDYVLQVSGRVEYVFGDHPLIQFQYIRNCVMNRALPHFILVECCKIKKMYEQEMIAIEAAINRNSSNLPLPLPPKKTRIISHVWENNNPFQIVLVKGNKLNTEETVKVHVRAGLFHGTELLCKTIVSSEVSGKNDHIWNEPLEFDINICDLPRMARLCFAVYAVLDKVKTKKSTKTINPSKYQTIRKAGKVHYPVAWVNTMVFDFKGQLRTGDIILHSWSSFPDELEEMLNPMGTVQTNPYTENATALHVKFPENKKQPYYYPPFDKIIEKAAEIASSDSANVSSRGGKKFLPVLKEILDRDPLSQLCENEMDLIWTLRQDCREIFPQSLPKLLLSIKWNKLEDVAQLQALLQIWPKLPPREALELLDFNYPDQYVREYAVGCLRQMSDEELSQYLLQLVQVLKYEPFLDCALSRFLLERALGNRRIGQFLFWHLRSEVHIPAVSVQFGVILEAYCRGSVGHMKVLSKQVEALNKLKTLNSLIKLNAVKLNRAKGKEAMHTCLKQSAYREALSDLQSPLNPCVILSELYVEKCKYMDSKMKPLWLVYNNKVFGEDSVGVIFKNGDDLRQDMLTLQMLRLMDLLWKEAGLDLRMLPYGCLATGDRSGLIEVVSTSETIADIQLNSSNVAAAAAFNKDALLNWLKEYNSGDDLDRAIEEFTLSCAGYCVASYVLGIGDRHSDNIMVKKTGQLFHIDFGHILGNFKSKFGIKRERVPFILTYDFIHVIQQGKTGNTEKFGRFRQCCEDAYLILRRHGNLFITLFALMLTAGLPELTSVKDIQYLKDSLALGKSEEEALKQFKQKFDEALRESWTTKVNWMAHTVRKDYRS
# T3 sequence (P27986 whole entry partner, species assumed, canonical isoform): as the sequence (P27986 whole entry partner, species assumed, canonical isoform) above
# T2 sequence (P42336 whole entry, species assumed, canonical isoform): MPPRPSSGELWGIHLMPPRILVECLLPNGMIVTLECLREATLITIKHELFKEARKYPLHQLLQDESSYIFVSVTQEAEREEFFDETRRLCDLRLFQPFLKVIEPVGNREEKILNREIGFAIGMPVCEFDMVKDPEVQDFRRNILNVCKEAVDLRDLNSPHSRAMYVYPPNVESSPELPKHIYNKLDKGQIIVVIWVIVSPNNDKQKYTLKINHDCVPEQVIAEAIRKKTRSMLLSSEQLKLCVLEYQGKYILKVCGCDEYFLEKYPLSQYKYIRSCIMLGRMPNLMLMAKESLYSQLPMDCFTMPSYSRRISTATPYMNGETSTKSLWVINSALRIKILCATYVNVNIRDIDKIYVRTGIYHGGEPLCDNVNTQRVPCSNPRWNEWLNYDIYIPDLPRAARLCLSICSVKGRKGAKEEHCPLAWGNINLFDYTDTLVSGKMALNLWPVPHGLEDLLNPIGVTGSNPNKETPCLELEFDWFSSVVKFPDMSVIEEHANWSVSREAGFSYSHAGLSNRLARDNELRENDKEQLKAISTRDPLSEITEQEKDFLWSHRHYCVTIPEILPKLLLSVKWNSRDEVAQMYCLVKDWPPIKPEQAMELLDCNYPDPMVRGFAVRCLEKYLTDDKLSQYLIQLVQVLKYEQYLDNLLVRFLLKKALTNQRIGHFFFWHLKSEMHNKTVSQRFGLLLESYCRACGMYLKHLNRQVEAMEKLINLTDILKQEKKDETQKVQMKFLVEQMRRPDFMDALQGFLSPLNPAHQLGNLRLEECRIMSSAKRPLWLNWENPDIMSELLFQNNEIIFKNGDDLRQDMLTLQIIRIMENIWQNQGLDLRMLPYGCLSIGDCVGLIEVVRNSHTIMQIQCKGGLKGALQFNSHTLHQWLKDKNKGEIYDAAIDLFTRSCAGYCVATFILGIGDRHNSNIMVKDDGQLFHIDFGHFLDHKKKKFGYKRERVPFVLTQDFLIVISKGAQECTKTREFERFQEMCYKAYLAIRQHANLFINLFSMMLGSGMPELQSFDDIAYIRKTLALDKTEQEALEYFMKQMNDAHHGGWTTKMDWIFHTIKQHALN
# T2 sequence (P27986 whole entry partner, species assumed, canonical isoform): as the sequence (P27986 whole entry partner, species assumed, canonical isoform) above
# p110γ, sequence (Q9JHG7 whole entry, canonical isoform): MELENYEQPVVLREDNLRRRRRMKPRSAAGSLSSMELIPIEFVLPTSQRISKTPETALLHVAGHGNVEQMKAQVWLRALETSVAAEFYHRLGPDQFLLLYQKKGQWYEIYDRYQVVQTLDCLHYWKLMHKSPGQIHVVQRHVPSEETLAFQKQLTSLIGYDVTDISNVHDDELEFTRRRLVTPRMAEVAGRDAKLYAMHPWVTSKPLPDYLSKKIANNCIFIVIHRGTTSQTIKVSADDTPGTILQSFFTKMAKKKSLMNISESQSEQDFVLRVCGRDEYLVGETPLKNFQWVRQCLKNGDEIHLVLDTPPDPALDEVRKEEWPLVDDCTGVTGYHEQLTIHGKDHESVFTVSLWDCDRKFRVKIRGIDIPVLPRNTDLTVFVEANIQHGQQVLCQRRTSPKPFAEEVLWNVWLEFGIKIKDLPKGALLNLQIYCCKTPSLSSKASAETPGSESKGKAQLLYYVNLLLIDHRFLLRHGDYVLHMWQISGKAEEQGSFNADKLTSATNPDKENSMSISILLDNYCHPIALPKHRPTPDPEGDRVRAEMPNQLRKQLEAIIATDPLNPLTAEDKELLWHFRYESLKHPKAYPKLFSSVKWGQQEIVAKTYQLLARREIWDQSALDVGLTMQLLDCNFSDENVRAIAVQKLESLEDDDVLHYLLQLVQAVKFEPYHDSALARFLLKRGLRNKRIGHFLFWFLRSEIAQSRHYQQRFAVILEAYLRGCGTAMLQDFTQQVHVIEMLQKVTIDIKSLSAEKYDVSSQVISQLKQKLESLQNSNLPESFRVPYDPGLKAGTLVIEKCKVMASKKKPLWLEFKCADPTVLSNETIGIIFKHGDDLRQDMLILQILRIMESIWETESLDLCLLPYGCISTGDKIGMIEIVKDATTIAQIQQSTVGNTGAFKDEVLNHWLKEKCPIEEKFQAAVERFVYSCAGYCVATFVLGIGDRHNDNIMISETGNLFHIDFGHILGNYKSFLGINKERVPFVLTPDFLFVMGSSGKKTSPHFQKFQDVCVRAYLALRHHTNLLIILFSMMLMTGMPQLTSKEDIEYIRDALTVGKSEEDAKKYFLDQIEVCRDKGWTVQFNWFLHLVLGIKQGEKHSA
structure (smiles),measurement,setting,value
"CC[C@H](Nc1ncnc2[nH]cnc12)c1nc2cccc(F)c2c(=O)n1-c1ccccc1 [CAL‐101, Idelalisib, reference compound]",IC50,MV4;11 cells [1],2400 nM
same,G1 phase cells,MV4;11 cells [2],70.7%
same,Tumor growth inhibition,"MV4;11 xenografts; MV4;11 xenografts, 90 mg/kg oral daily",50%
same,Tumor growth inhibition,"MV4;11 xenografts; MV4;11 xenografts, 180 mg/kg oral daily",61%
same,"Phosphorylation of AKT, S6 and ERK in anti‐IgM–stimulated Raji cells",p110δ [3],concentration‐dependent decrease
same,Apoptosis induction,MV4;11 cells [4],weaker induction of apoptosis
same,Phosphorylation of AKT and ERK in p110δ‐positive AML cells,[5],preferentially inhibited phosphorylation of AKT relative to ERK
c1cnc2ccc(Nc3nc(NC4CC4)c4nc[nH]c4n3)cc2c1 [Puquitinib],IC50,p110δ [6],3.3 ± 0.6 nM
same,Inhibitory activity against a panel of other protein kinases,[7],little or no inhibitory activity
same,IC50,MV4;11 cells [1],100 nM
same,Cytotoxicity in p110δ‐negative MM.1R cell line,[8],minimal cytotoxicity
same,Cytotoxicity against peripheral blood mononuclear cells,[9],no cytotoxicity
same,G1 phase cells,MV4;11 cells [2],83.0%
same,Levels of pAKT and pERK in tumor tissues,"MV4;11 xenografts; MV4;11 and RS4;11 tumor models, 3 h after last dose",significantly decreased
same,"Tolerability (body weight loss, signs of toxicity)","MV4;11 xenografts; MV4;11 and RS4;11 xenograft studies, all groups",well tolerated
same,Phosphorylation of AKT and ERK in tumor tissue after a single dose,"MV4;11 xenografts; MV4;11 xenograft, single oral 60 mg/kg, 0.5 to 24 h",inhibited in a time‐dependent manner
same,Tumor growth inhibition,"MV4;11 xenografts; MV4;11 xenografts, 30 mg/kg oral daily for 21 days, final treatment day",72%
same,Complete tumor regression,"MV4;11 xenografts; MV4;11 xenografts, 60 mg/kg oral daily",three of six
same,Tumor growth inhibition,"MV4;11 xenografts; MV4;11 xenografts, 60 mg/kg oral daily for 21 days, final treatment day",103%
same,Antitumor efficacy of combination versus single agents,"MV4;11 xenografts; MV4;11 xenografts, 30 mg/kg puquitinib combined with 2 mg/kg daunorubicin, P < 0.01",significantly superior
same,Tolerability of combination,"MV4;11 xenografts; MV4;11 xenografts, puquitinib with daunorubicin or cytarabine",generally well tolerated
same,Tumor growth inhibition,RS4;11 xenografts; 30 mg/kg oral daily for 21 days,50%
same,Tumor growth inhibition,RS4;11 xenografts; 60 mg/kg oral daily for 21 days,69%
same,"Phosphorylation of AKT, S6 and ERK in anti‐IgM–stimulated Raji cells",p110δ [3],concentration‐dependent decrease
same,p110α/AKT phosphorylation in SK‐BR‐3 cells,p110α [10],No obvious inhibitory activity
same,LPA‐stimulated phosphorylation of AKT in PC‐3 cells,p110β [11],much weaker
same,C5a‐stimulated phosphorylation of AKT in RAW 264.7 cells,p110γ,much weaker
same,Apoptosis induction,MV4;11 cells [4],increased in a dose‐dependent manner
same,Appearance in plasma and tumor tissue,[12],appeared rapidly
same,Phosphorylation of AKT and ERK in p110δ‐positive AML cells,[5],significantly inhibited
same,Phosphorylation of AKT or ERK in MM.1R cells,[13],did not affect
same,Hyperglycemia,[14],no puquitinib‐related hyperglycemia
same,IC50,p110α [15],993 ± 320 nM
same,IC50,p110β [16],959 ± 367 nM
